From ChEMBL document CHEMBL4304791, “DABMA: A Derivative of ABMA with Improved Broad-Spectrum Inhibitory Activity of Toxins and Viruses” (ACS Med Chem Lett, 2019)
Calls of active or inactive are those of the source. The rule behind the calls is not given here.

Key:
A549 [1] = experiment: Inhibition of diphtheria induced toxicity in human A549 cells assessed as protection fold at 30 uM incubated for 20 hrs followed by replacement of [14c]-Leucine containing medium and measured after 4 hrs by liquid scintillation analysis relative to ABMA; type: functional
How it was run: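 Single-concentration screen: 30 μM compound on A549 cells with increasing DT concentrations, read as protein synthesis inhibition. Protection fold was calculated with ABMA as the positive control.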

A549 [2] = experiment: Induction of lysosomal activation in human A549 cells at 60 uM incubated for 2 hrs by LysoTracker Red staining based confocal microscopic analysis; type: functional, cell-based
How it was run: (§1)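 A549 cells were pretreated 2 h with compound (30 or 60 μM) or DMSO, then stained with LysoTracker Deep Red (50 nM, 30 min) plus Hoechst. Intensity was read from 3 × 3 fields per well (10,000 cells/well) by imaging reader; mean ± SEM, n = 4; confocal images.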

A549 [3] = experiment: Increase in cholesterol accumulation in human A549 cells at 60 uM incubated for 18 hrs by choelesterol-avid filipin-3 staining based confocal microscopic analysis; type: functional, cell-based
How it was run: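 A549 cells were treated 18 h with compound or DMSO, fixed, and stained with Filipin III for cholesterol. Confocal imaging; fluorescence quantified in >30 cells (mean ± SEM), unpaired t test versus DMSO.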

[4] = Cytotoxicity against human A549 cells assessed as reduction in cell viability incubated for 24 hrs by Alamar blue assay; type: cell-based
How it was run: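 A549 cytotoxicity by Alamar Blue viability assay; duplicate wells, mean ± SD, one representative experiment (n = 3).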

A549 [5] = experiment: Cytoprotection activity against diphtheria toxin-induced cytotoxicity against human A549 cells assessed as effect on protein synthesis incubated for 20 hrs followed by replacement of [14c]-Leucine containing medium and measured after 4 hrs by liquid scintillation analysis; type: functional, cell-based
How it was run: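 A549 cells were incubated with compound and then challenged with increasing DT concentrations. DT cytotoxicity was read as protein synthesis inhibition. Data are mean of duplicate wells ± SD from one representative experiment (n = 3).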

A549 [6] = experiment: Selectivity index, ratio of CC50 for cytotoxicity against human A549 cells to EC50 for cytoprotective activity in diphtheria-induced cytotoxicity in human A549 cells
A549 [7] = experiment: Induction of lysosomal activation in human A549 cells incubated for 2 hrs by LysoTracker Red staining based confocal microscopic analysis; type: functional, cell-based; how it was run: as §1
A549 [8] = experiment: Induction of lysosomal activation in human A549 cells at 30 uM incubated for 2 hrs by LysoTracker Red staining based confocal microscopic analysis; type: functional, cell-based; how it was run: as §1
Vero = experiment: Inhibition of TcdB-induced cytotoxicity against African green monkey Vero cells assessed as reduction in toxin-induced cell rounding at 30 uM in presence of TcdB after 4 hrs by inverted microscopic analysis; type: functional, cell-based; settings: Chlorocebus sabaeus
How it was run: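 Vero cells were given compound (30 μM) or DMSO, then increasing doses of TcdB for 4 h or TcsL for 16 h. Cell rounding was imaged by inverted microscope. Rounded cells were counted and normalised to total Hoechst-counterstained cells (>100 cells per treatment).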

Lyssavirus rabies = experiment: Antiviral activity against RABV infected in BSR cells preincubated for 4 hrs followed by viral infection and further incubated with compounds for 24 hrs by immunostaining-based assay; type: functional, organism-based
How it was run: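 BSR cells were pretreated 4 h with compound, then infected with RABV (MOI = 14) for 1 h. Cells were washed and kept with compound for 24 h, then fixed and immunostained for the RABV ribonucleocapsid (RNP). Nuclei and RNP images from 15 fields per well (>10,000 cells) were used to calculate percent inhibition.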

L929 = experiment: Cytoprotective activity in Pseudomonas aeruginosa exotoxin-induced toxicity in mouse L929 cells assessed as protection of protein synthesis after 18 hrs followed by replacement of [14c]-Leucine containing medium and measured after 4 hrs by liquid scintillation analysis by liquid scintillation analysis; type: functional, cell-based
How it was run: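 L929 cells were intoxicated with increasing doses of Pseudomonas exotoxin A for 18 h with compound (30 μM) or DMSO present. Protein synthesis was measured; duplicate wells, mean ± SD, one representative experiment (n = 3).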

A549 [9] = experiment: Inhibition of diphtheria induced toxicity in human A549 cells assessed as protection factor at 0.15 nM incubated for 20 hrs followed by replacement of [14c]-Leucine containing medium and measured after 4 hrs by liquid scintillation analysis relative to untreated control; type: functional
How it was run: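 A549 cells were incubated with Baf A1 (0.15 nM), DABMA (15 μM), both, or DMSO vehicle before DT was added, with the compounds kept present throughout. Toxin protection was read as protein synthesis and expressed as protection factor.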

Row | SMILES | fold change (FC) (A549 [1]) | further results
1 | COc1ccc(Br)cc1CNC1CC(C)CCC1C(C)C (stereo not given) | 2.2 | –
2 | COc1ccc(Br)cc1CNC(C)(C)C | 0 | –
3 | COc1ccc(Br)cc1CNCCCc1ccccc1 | 0.52 | –
4 | COc1ccc(Br)cc1CN[C@H]1C[C@@H]2CC[C@@]1(C)C2(C)C | 0.4 | –
5 | COc1ccc(Br)cc1CNc1cccc2ccccc12 | 0.19 | –
6 | COc1ccc(Br)cc1C(=O)NC12CC3CC(CC(C3)C1)C2 | 0 | Activity (A549 [2]): inactive; Activity (A549 [3]): inactive
7 | COc1ccc(I)cc1CNC12CC3CC(C)(CC(C)(C3)C1)C2 | 35.1 | CC50 at 24 h [4]: 90.8 µM; EC50 (A549 [5]): 25.1 µM; Ratio CC50/EC50 (A549 [6]): 3.6
8 | CC12CC3CC(C)(C1)CC(N)(C3)C2 [MEMANTINE] | 0 | –
9 | COc1ccc(Br)cc1CN(C(C)=O)C12CC3CC(CC(C3)C1)C2 | 0.3 | Activity (A549 [7]): inactive
10 | COc1ccc(Br)cc1CNC1CCCCC1 | 0 | –
11 | NC12CC3CC(CC(C3)C1)C2 [AMANTADINE] | 0.3 | –
12 | COc1ccc(Br)cc1CN(C(=O)c1ccccc1)C12CC3CC(CC(C3)C1)C2 | 0.25 | –
13 | Ic1ccc(CNC23CC4CC(CC(C4)C2)C3)cc1 | 6.6 | –
14 | CCCCCCCCCNCc1cc(Br)ccc1OC | 0.26 | –
15 | COc1ccc(Br)cc1CNC12CC3CC(CC(C3)C1)C2 | – | CC50 at 24 h [4]: 277 µM; EC50 (A549 [5]): 62.9 µM; Activity (A549 [8]): Active; inhibition (Vero): Active; Ratio CC50/EC50 (A549 [6]): 4.4; inhibition (Lyssavirus rabies): Active; Activity (L929): Active
16 | O=[N+]([O-])c1cccc(CNC23CC4CC(CC(C4)C2)C3)c1 | 5.7 | –
17 | COc1ccc(Br)cc1/C=N/C12CC3CC(CC(C3)C1)C2 | 0.05 | Activity (A549 [7]): inactive
18 | NC(=O)c1ncn([C@@H]2O[C@H](CO)[C@@H](O)[C@H]2O)n1 | – | inhibition (Lyssavirus rabies): Active
19 | COc1ccc(Br)cc1CN(C)C12CC3CC(CC(C3)C1)C2 | 0.52 | –
20 | COc1cc(I)ccc1CNC12CC3CC(CC(C3)C1)C2 | 3.6 | –
21 | CC(N)C12CC3CC(CC(C3)C1)C2.Cl (stereo not given) [RIMANTADINE HYDROCHLORIDE] | 0.35 | –
22 | Cn1c(CNC2C3CC4CC(C3)CC2C4)cc2ccccc21 (stereo not given) | 0.21 | –
23 | Cn1c(CNC23CC4CC(CC(C4)C2)C3)cc2ccccc21 | 0.21 | –
24 | CO/C1=C\C(C)=C\[C@@H](C)[C@@H](O)[C@@H](C)C/C(C)=C/C=C/[C@H](OC)[C@@H]([C@@H](C)[C@@H](O)[C@H](C)[C@@]2(O)C[C@@H](O)[C@H](C)[C@@H](C(C)C)O2)OC1=O [BAFILOMYCIN A1] | – | EC50 (A549 [5]): 0.0006 µM; fold change (FC) (A549 [9]): 5.2
25 | Brc1ccc(CNC23CC4CC(CC(C4)C2)C3)cc1 | 2.3 | –
26 | CC12CC3CC(C)(C1)CC(NCc1ccc(I)cc1)(C3)C2 | 12.5 | CC50 at 24 h [4]: 137 µM; EC50 (A549 [5]): 38.3 µM; Ratio CC50/EC50 (A549 [6]): 3.6
27 | COc1ccc(Br)cc1CNCc1ccccc1 | 0 | –
28 | COc1ccc(Br)cc1CNc1ccccc1 | 0.19 | –
